Assay results taken from ChEMBL document CHEMBL4052588, “Design of a Biased Potent Small Molecule Inhibitor of the Bromodomain and PHD Finger-Containing (BRPF) Proteins Suitable for Cellular and in Vivo Studies” (J Med Chem, 2017).
pIC50, pKd: −log10 of the molar value.

What was measured:
[1] = target: SWI/SNF-related matrix-associated actin-dependent regulator of chromatin subfamily A member 2 (Homo sapiens, UniProt P51531); assay: Inhibition of human SMARCA2A expressed in Escherichia coli BL21 after 1 hr by BROMOscan assay
SWI/SNF-related matrix-associated actin-dependent regulator of chromatin subfamily A member 2, sequence (P51531 whole entry): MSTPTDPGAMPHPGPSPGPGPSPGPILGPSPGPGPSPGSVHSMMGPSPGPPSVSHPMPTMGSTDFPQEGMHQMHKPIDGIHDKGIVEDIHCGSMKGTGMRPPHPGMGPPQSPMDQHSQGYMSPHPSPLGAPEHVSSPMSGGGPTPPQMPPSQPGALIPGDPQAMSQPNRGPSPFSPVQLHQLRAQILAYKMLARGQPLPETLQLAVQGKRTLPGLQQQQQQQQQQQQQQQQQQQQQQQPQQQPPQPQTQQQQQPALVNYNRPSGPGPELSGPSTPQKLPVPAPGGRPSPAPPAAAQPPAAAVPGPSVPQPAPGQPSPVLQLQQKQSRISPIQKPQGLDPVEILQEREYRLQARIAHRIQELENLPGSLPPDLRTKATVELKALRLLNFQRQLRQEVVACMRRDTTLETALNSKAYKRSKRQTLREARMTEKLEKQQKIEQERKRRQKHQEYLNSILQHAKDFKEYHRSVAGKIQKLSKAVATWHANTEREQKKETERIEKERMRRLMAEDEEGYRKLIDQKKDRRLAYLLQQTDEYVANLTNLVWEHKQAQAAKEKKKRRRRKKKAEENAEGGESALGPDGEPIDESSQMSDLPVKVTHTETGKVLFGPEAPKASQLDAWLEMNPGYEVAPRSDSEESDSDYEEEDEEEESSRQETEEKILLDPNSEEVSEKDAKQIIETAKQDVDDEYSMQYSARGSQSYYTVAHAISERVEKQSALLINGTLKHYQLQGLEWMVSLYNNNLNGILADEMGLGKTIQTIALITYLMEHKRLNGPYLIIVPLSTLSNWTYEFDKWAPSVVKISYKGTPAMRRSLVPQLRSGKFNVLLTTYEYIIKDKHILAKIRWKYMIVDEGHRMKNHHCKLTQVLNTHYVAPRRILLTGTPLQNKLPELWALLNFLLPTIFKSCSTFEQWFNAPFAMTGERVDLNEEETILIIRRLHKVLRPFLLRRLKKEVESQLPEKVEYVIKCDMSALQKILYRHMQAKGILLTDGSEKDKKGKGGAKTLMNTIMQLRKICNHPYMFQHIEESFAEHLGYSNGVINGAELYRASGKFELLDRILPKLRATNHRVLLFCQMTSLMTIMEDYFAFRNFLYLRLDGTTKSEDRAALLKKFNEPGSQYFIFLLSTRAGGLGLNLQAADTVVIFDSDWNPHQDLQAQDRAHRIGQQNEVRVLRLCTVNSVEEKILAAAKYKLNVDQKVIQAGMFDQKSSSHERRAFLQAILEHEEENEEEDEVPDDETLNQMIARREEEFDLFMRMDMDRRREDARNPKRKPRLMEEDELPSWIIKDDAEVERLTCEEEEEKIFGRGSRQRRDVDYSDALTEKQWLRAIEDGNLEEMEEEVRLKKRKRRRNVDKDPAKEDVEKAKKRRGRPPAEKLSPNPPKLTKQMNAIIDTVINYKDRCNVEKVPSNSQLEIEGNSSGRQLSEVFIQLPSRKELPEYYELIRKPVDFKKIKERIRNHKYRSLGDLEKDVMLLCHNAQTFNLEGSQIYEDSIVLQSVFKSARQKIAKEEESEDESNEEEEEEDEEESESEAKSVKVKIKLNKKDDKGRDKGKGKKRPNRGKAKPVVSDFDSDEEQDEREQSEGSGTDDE

[2] = target: E3 ubiquitin-protein ligase TRIM33 (Homo sapiens, UniProt Q9UPN9); assay: Inhibition of human TRIM33 expressed in Escherichia coli BL21 after 1 hr by BROMOscan assay
E3 ubiquitin-protein ligase TRIM33, sequence (Q9UPN9 whole entry): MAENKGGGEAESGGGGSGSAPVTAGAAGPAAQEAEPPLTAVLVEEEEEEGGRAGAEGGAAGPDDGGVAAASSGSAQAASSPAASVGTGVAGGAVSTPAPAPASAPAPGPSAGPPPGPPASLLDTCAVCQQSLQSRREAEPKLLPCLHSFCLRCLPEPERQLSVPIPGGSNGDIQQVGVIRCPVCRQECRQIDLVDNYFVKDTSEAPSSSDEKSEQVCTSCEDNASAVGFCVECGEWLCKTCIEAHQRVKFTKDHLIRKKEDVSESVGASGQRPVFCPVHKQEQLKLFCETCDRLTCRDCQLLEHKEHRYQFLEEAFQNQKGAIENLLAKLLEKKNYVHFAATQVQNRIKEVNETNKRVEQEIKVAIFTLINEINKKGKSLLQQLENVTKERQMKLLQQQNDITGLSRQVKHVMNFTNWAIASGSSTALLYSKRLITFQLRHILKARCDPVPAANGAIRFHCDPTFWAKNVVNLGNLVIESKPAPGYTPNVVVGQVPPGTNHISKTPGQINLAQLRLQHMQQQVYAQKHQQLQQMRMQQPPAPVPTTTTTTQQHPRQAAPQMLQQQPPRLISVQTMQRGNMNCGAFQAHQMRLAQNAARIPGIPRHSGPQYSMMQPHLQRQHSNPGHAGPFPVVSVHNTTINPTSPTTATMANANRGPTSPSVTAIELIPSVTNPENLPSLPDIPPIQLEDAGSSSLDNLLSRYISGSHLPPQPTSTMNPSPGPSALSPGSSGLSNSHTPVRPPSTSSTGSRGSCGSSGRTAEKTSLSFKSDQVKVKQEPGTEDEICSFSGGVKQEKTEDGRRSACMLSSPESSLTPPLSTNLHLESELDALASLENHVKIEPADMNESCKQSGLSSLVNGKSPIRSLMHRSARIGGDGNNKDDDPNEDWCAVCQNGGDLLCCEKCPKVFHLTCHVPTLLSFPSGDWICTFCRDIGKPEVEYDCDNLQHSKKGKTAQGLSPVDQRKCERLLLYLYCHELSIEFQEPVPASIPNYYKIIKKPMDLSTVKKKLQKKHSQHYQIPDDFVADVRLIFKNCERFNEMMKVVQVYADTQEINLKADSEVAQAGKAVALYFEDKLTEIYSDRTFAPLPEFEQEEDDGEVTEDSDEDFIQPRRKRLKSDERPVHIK

HuP-T4 = assay: Growth inhibition of human HUPT4 cells after 72 hrs; type: functional; settings: HuP-T4, 72 h
SNU-5 = assay: Growth inhibition of human SNU5 cells after 72 hrs; type: functional; settings: SNU-5, 72 h
HCC1187 = assay: Growth inhibition of human HCC1187 cells after 72 hrs; type: functional; settings: HCC1187, 72 h
[3] = AUC (0 to infinity) in CD-1 mouse blood at 3 mg/kg, po; type: ADME, organism-based; set-up: dose 3 mg/kg, time infinity, route oral; settings: whole blood
How it was run: (§1)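 Female CD-1 mice (n = 3), single dosing: intravenous 1.0 mg/kg, or oral 3.0 mg/kg given as a suspension. Blood levels were followed over time to derive clearance, volume of distribution, elimination half-life, Cmax, Tmax, AUC0−∞, oral bioavailability and fraction absorbed.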

[4] = Elimination half life in CD-1 mouse plasma at 1 mg/kg, iv administered as bolus; type: ADME, organism-based; settings: read-out: beta t1/2 (converted); how it was run: as §1
Peregrin = target: T1, Peregrin (Homo sapiens, UniProt P55201); assay: Binding affinity to human BRPF1 by isothermal titration calorimetry
T1 sequence (P55201 whole entry): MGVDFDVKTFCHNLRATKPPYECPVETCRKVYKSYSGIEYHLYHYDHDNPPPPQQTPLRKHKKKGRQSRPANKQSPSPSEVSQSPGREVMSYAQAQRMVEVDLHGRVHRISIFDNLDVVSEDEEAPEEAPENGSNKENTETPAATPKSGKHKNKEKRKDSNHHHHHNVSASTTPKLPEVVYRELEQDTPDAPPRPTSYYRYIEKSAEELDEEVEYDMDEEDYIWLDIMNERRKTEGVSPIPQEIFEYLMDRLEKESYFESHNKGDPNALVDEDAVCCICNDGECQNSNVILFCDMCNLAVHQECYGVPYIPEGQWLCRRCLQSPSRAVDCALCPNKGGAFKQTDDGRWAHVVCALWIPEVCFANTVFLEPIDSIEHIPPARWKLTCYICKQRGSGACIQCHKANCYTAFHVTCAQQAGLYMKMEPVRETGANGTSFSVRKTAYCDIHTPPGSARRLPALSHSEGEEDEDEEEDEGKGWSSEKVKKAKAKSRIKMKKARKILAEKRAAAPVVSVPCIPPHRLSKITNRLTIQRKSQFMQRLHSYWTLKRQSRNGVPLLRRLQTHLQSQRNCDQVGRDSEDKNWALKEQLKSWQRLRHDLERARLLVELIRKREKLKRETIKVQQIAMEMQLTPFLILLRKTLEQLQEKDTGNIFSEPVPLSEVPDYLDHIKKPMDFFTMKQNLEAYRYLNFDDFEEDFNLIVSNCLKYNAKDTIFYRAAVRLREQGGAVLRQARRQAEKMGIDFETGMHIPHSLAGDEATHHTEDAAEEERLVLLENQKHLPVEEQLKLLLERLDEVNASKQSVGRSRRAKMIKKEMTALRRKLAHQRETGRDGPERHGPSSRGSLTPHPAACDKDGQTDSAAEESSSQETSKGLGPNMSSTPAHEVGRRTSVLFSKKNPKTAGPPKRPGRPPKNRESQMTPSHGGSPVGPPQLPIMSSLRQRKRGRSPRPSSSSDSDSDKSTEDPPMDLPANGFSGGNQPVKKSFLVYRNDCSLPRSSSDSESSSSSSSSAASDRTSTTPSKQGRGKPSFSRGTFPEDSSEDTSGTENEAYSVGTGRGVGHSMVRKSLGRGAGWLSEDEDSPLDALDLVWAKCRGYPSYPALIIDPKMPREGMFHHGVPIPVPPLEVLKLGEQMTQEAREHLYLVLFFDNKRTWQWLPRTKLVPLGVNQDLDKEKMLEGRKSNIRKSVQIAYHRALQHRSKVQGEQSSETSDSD
How it was run: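 Titration of compound into BRPF1 bromodomain; binding heats recorded per injection, normalized enthalpies fitted by nonlinear least squares to a single-binding-site model to give KD, ΔH and TΔS.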

[5] = Oral bioavailability in CD-1 mouse at 3 mg/kg; type: ADME, organism-based; settings: in vivo; how it was run: as §1
[6] = Tmax in CD-1 mouse blood at 3 mg/kg, po; type: ADME, organism-based; settings: whole blood; how it was run: as §1
AGS = assay: Growth inhibition of human AGS cells after 72 hrs; type: functional
Hs 766 = assay: Growth inhibition of human Hs766T cells after 72 hrs; type: functional; settings: Hs 766, 72 h
[7] = Intrinsic clearance in mouse liver microsomes; type: ADME, microsome; settings: read-out: CLH
[8] = Clearance in CD-1 mouse blood at 1 mg/kg, iv administered as bolus; type: ADME, organism-based; settings: whole blood; how it was run: as §1
hERG (KCNH2) = hERG (KCNH2) (Homo sapiens, UniProt Q12809); assay: Inhibition of human ERG at 30 uM
hERG (KCNH2), sequence (Q12809 whole entry): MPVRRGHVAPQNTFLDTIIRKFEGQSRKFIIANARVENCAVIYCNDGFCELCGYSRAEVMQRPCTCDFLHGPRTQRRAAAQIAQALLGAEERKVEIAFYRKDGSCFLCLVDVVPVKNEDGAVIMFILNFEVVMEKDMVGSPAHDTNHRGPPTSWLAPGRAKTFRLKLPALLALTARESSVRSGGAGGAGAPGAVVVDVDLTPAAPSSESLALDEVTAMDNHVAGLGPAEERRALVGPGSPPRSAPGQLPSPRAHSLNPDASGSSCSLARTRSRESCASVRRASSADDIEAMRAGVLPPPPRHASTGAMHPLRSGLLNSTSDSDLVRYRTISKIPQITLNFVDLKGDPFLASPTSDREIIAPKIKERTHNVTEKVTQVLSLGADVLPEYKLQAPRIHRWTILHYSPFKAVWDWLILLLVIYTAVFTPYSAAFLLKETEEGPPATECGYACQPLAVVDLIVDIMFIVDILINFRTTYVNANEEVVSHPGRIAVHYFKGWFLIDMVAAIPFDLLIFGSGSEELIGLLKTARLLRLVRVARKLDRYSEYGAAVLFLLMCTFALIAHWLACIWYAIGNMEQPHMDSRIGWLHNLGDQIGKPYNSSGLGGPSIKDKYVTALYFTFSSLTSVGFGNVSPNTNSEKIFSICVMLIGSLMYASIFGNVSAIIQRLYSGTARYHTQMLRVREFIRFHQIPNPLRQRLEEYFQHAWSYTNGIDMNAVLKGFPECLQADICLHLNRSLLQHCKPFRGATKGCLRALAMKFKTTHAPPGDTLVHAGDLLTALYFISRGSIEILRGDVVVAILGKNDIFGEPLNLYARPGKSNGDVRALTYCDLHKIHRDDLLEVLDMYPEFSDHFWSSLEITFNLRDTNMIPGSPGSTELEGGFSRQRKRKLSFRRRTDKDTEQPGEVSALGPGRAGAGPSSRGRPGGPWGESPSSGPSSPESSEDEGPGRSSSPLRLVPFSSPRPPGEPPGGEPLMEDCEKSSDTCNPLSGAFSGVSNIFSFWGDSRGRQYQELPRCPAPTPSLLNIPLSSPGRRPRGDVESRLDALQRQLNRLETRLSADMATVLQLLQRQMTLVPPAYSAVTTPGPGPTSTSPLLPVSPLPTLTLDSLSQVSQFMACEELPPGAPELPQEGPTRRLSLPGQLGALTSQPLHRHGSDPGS

Compound	pIC50 [1]	pIC50 [2]	GI50 (HuP-T4)	GI50 (SNU-5)	GI50 (HCC1187)	AUC(0-inf) [3]	half-life [4]	pKd (Peregrin)	bioavailability [5]	Tmax [6]	GI50 (AGS)	GI50 (Hs 766)	microsomal CLint [7]	clearance [8]	inhibition at 30 µM (hERG (KCNH2))
CCc1cc2cc(NS(=O)(=O)c3ccc(C#N)cc3)ccc2n(CC)c1=O	4.11	< 4.00	–	–	–	–	–	–	–	–	–	–	–	–	–
Cc1cc2cc(NS(=O)(=O)c3ccc(C#N)cc3)ccc2n(C)c1=O	–	–	1 to 10 µM	1 to 10 µM	1 to 10 µM	5700 ng·h/mL	2 h	7.40	49%	1 h	1 to 10 µM	1 to 10 µM	14 µL/min/mg	4 mL/min/kg	45.6%
